Test results as given in ChEMBL document CHEMBL1140705, “Synthesis and evaluation of N-methyl and S-methyl 11C-labeled 6-methylthio-2-(4'-N,N-dimethylamino)phenylimidazo[1,2-a]pyridines as radioligands for imaging beta-amyloid plaques in Alzheimer's disease” (J Med Chem, 2008).
Each block holds one molecule with its values, some of them ahead of it.

What was measured:
[1] = molecular target: Amyloid-beta precursor protein (Homo sapiens, UniProt P05067); experiment: Binding affinity to beta amyloid plaque in human Alzheimer's disease brain tissue; type: tissue-based
Amyloid-beta precursor protein, sequence (P05067 whole entry): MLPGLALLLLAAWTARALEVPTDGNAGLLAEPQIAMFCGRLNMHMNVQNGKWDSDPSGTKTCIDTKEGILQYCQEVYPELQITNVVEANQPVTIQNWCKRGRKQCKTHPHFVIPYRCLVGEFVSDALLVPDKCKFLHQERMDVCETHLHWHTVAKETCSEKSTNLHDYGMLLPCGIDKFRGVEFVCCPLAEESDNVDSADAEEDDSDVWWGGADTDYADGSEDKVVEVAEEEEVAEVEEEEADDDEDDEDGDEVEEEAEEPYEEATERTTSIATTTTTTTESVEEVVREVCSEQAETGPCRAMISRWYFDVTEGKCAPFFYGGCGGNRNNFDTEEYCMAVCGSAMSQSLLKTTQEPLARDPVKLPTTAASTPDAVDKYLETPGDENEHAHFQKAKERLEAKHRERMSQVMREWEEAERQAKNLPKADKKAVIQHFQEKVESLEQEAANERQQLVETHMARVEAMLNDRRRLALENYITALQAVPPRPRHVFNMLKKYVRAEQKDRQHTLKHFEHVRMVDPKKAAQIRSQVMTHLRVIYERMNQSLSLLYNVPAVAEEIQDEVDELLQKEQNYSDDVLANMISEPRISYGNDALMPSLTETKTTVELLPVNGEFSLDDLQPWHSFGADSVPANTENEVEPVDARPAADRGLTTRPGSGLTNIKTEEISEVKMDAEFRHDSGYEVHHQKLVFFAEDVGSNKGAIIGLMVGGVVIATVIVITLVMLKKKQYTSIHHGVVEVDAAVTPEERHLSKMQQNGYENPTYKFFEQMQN
Procedure, shortened: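 Competition binding in human AD brain homogenate (1:500 in PBS) against [3H]PIB (0.4 nM), displacer 10^-10 to 10^-5 M from DMSO dilutions, total volume 1.0 mL PBS, 2 h at 37 °C; filtration on polyethyleneimine-treated GF/B, PBS washes, scintillation counting. One-site competition fit; Ki by Cheng-Prusoff using KD from homologous displacement Scatchard analysis.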

[2] = Lipophilicity, log D at pH 7.4; type: physicochemical; conditions: buffer
Procedure, shortened: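 Shake-flask partition: 3-5 mg ligand in 0.1 M PBS pH 7.4 (6.0 mL) with n-octanol (1.0 mL), vortexed, shaken, held 10 min at room temperature, centrifuged 5000g. Both phases quantified by reverse-phase HPLC; P taken as organic/aqueous concentration ratio; n = 3.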

[3] = molecular target: 5-hydroxytryptamine receptor 6 (Homo sapiens) (UniProt P50406); experiment: Displacement of […] from 5HT6 receptor at 10 uM
[4] = molecular target: 5-hydroxytryptamine receptor 7 (Homo sapiens) (UniProt P34969); experiment: Displacement of […] from 5HT7 receptor at 10 uM
[5] = molecular target: Alpha-1A adrenergic receptor (Homo sapiens) (UniProt P35348); experiment: Displacement of […] from adrenergic Alpha-1A receptor at 10 uM
Alpha-1A adrenergic receptor (Homo sapiens), sequence (P35348 whole entry): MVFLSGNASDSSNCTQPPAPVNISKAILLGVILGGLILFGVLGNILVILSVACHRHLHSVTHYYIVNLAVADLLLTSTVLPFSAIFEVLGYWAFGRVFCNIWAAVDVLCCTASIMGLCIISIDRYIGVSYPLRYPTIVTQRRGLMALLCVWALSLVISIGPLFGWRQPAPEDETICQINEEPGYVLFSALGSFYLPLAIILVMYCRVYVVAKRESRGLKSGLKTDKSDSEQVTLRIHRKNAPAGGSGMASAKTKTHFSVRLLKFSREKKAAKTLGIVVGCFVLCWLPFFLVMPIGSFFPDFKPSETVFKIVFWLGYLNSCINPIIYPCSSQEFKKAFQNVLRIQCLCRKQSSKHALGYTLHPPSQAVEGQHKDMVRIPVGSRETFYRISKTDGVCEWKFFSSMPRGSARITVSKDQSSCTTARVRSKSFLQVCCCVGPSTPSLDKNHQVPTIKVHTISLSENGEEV

[6] = molecular target: Alpha-1B adrenergic receptor (Homo sapiens) (UniProt P35368); experiment: Displacement of […] from adrenergic alpha-1b receptor at 10 uM
Alpha-1B adrenergic receptor (Homo sapiens), sequence (P35368 whole entry): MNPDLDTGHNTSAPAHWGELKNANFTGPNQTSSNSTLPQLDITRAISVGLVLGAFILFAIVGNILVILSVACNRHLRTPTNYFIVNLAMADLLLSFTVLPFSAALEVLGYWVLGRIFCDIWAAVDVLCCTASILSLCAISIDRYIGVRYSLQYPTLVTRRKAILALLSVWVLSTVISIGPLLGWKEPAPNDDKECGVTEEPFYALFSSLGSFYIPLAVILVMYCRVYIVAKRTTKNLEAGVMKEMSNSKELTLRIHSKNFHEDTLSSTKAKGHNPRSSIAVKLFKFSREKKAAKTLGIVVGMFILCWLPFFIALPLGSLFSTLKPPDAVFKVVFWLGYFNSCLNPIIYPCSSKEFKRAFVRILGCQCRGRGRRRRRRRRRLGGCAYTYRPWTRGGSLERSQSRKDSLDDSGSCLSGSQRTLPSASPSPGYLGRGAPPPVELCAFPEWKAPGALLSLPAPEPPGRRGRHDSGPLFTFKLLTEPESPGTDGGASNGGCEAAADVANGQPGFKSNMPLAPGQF

[7] = molecular target: Alpha-2A adrenergic receptor (Homo sapiens) (UniProt P08913); experiment: Displacement of […] from adrenergic alpha-2a receptor at 10 uM
[8] = molecular target: Beta-2 adrenergic receptor (Homo sapiens) (UniProt P07550); experiment: Displacement of […] from adrenergic beta 2 receptor at 10 uM
Beta-2 adrenergic receptor (Homo sapiens), sequence (P07550 whole entry, looked up): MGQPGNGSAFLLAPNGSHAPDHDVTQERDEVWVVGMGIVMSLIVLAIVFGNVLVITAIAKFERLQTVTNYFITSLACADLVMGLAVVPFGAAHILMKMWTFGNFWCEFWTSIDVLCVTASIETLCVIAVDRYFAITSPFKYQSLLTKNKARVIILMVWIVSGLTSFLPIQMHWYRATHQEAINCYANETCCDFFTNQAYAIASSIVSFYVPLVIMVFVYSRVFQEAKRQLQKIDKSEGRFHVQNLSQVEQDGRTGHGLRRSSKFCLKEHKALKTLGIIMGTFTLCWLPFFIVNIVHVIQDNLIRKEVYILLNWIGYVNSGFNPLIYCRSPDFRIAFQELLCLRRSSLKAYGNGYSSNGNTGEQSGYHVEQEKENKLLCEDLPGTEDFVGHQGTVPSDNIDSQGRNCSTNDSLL

[9] = molecular target: D(1A) dopamine receptor (Homo sapiens) (UniProt P21728); experiment: Displacement of […] from dopamine D1 receptor at 10 uM
[10] = molecular target: D(2) dopamine receptor (Homo sapiens) (UniProt P14416); experiment: Displacement of […] from dopamine D2 receptor at 10 uM
D(2) dopamine receptor (Homo sapiens), sequence (P14416 whole entry): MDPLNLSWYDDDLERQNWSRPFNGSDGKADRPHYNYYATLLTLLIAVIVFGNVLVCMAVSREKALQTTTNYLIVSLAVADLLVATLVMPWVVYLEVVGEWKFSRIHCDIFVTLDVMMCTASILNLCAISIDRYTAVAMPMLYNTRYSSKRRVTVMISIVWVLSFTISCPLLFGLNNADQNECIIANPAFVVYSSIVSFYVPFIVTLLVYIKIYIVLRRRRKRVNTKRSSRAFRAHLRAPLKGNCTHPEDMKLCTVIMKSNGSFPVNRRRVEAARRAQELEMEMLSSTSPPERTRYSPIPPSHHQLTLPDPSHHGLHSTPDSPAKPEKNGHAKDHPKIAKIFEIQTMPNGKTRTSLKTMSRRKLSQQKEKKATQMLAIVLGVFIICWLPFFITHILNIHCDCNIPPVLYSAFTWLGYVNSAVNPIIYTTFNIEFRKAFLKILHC

[11] = molecular target: D(3) dopamine receptor (Homo sapiens) (UniProt P35462); experiment: Displacement of […] from dopamine D3 receptor at 10 uM
[12] = molecular target: D(4) dopamine receptor (Homo sapiens) (UniProt P21917); experiment: Displacement of […] from dopamine D4 receptor at 10 uM
D(4) dopamine receptor (Homo sapiens), sequence (P21917 whole entry): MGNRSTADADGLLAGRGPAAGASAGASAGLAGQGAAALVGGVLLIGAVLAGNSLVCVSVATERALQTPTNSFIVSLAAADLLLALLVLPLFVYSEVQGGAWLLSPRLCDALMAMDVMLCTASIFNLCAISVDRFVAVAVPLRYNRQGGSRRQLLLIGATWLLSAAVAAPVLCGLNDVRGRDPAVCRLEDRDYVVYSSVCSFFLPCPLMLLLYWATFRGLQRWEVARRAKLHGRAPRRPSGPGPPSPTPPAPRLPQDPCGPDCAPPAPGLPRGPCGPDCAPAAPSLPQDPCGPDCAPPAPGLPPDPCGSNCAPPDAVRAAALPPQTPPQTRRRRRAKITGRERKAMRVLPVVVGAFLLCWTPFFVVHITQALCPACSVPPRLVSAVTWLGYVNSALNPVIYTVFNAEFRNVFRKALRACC

[13] = molecular target: D(1B) dopamine receptor (Homo sapiens) (UniProt P21918); experiment: Displacement of […] from dopamine D5 receptor at 10 uM
[14] = molecular target: Histamine H1 receptor (Homo sapiens) (UniProt P35367); experiment: Displacement of […] from histamine H1 receptor at 10 uM
[15] = molecular target: 5-hydroxytryptamine receptor 1A (Homo sapiens) (UniProt P08908); experiment: Displacement of […] from 5HT1A receptor at 10 uM
[16] = molecular target: 5-hydroxytryptamine receptor 1B (Homo sapiens) (UniProt P28222); experiment: Displacement of […] from 5HT1B receptor at 10 uM
[17] = molecular target: 5-hydroxytryptamine receptor 1D (Homo sapiens) (UniProt P28221); experiment: Displacement of […] from 5HT1D receptor at 10 uM
[18] = molecular target: 5-hydroxytryptamine receptor 1E (Homo sapiens) (UniProt P28566); experiment: Displacement of […] from 5HT1E receptor at 10 uM
5-hydroxytryptamine receptor 1E (Homo sapiens), sequence (P28566 whole entry): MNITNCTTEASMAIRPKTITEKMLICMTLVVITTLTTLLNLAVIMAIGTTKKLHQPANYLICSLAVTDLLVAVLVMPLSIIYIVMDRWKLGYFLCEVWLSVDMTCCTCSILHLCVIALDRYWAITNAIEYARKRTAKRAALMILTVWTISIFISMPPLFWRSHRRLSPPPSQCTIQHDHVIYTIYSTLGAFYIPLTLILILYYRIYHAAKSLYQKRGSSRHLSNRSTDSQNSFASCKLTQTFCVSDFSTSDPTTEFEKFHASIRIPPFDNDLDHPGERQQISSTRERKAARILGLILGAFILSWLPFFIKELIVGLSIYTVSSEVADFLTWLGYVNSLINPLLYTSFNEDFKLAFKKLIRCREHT

[19] = molecular target: 5-hydroxytryptamine receptor 2A (Homo sapiens) (UniProt P28223); experiment: Displacement of […] from 5HT2A receptor at 10 uM
[20] = molecular target: 5-hydroxytryptamine receptor 2B (Homo sapiens) (UniProt P41595); experiment: Displacement of […] from 5HT2B receptor at 10 uM
[21] = molecular target: 5-hydroxytryptamine receptor 2C (Homo sapiens) (UniProt P28335); experiment: Displacement of […] from 5HT2C receptor at 10 uM
5-hydroxytryptamine receptor 2C (Homo sapiens), sequence (P28335 whole entry): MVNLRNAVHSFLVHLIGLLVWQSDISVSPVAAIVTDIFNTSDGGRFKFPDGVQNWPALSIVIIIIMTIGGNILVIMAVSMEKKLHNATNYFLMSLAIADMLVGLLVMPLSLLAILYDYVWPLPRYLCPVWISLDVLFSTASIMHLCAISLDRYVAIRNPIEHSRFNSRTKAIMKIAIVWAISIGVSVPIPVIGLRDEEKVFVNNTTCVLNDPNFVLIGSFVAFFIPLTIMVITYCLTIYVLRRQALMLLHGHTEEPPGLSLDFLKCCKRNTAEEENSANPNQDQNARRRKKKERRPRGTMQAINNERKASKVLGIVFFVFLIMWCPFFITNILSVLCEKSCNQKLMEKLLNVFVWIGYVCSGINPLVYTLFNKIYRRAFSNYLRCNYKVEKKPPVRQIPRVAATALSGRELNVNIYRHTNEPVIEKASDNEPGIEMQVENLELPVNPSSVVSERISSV

[22] = molecular target: 5-hydroxytryptamine receptor 3A (Homo sapiens) (UniProt P46098); experiment: Displacement of […] from 5HT3 receptor at 10 uM
5-hydroxytryptamine receptor 3A (Homo sapiens), sequence (P46098 whole entry): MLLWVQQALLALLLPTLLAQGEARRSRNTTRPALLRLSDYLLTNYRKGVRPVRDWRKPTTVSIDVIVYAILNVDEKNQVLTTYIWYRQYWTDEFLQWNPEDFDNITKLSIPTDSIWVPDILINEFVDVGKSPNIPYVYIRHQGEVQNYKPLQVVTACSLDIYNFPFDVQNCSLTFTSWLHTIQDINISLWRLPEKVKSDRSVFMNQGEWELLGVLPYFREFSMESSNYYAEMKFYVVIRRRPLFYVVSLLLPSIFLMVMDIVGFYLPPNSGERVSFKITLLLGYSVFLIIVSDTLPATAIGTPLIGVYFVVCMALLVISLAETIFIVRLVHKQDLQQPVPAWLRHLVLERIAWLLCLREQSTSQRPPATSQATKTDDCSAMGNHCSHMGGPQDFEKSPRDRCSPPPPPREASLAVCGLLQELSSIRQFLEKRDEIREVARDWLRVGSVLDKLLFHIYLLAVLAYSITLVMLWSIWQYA

[23] = molecular target: 5-hydroxytryptamine receptor 5A (Homo sapiens) (UniProt P47898); experiment: Displacement of […] from 5HT5A receptor at 10 uM
5-hydroxytryptamine receptor 5A (Homo sapiens), sequence (P47898 whole entry): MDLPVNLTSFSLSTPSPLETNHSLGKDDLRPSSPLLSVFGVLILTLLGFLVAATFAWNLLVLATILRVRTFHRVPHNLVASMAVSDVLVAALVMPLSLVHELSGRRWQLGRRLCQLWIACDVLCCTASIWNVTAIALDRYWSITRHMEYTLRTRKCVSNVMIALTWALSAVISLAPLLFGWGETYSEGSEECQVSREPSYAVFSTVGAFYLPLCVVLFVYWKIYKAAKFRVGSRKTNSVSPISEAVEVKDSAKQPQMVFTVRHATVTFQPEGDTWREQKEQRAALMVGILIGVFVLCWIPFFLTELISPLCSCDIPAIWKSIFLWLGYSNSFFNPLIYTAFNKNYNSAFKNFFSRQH

[24] = molecular target: Mu-type opioid receptor (Homo sapiens) (UniProt P35372); experiment: Displacement of radioligand from mu opioid receptor at 10 uM
[25] = Stability in rat whole blood after 60 mins; type: ADME, tissue-based; conditions: read-out: Stability
Procedure, shortened: (§1)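 No-carrier-added [11C] tracer (25.0 µCi monkey, 46.5 µCi rat) in 1 mL whole blood, shaken at 37 °C. Aliquots taken at 60 and 90 min into acetonitrile spiked with carrier, centrifuged, and supernatant radio-HPLC gives percent unchanged. Pellet counting gives extraction recovery.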

[26] = Stability in rat brain after 60 mins; type: ADME, tissue-based; conditions: read-out: Stability
Procedure, shortened: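 Rat brain (1.75 g) homogenized in saline on ice and incubated with formulated [11C] tracer (186 µCi) at 37 °C with shaking. Aliquots quenched into carrier-spiked acetonitrile, centrifuged, and supernatant analysed by radio-HPLC for percent unchanged.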

[27] = Stability in monkey whole blood after 30 mins; type: ADME, tissue-based, Macaca mulatta; conditions: rhesus monkey, read-out: Stability
[28] = Stability in monkey whole blood after 90 mins; type: ADME, tissue-based, Macaca mulatta; conditions: rhesus monkey, read-out: Stability; procedure, shortened: as §1
Plasma [29] = experiment: Biodistribution in rat plasma at 0.9 to 1.9 Ci/umol, penile iv after 2.33 mins; type: ADME, organism-based; conditions: in vivo, 140 s
Procedure, shortened: (§2)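 No-carrier-added [11C] tracer (0.82-3.6 mCi) given by penile vein to rats, killed at 2.33, 2.83 or 30 min. Brain tissue extracted and homogenized in acetonitrile/water with carrier, plasma treated likewise, urine analysed directly, all by reverse-phase radio-HPLC. Radioactivity normalized to injected dose and body weight as % SUV, split into parent and three radiometabolites.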

Cerebellum [30] = experiment: Biodistribution in rat cerebellum at 0.9 to 1.9 Ci/umol, penile iv after 2.83 mins; type: ADME, organism-based; conditions: in vivo, 170 s; procedure, shortened: as §2
Cerebrum [31] = experiment: Biodistribution in rat cerebrum at 0.9 to 1.9 Ci/umol, penile iv after 2.83 mins; type: ADME, organism-based; conditions: in vivo, 170 s; procedure, shortened: as §2
Plasma [32] = experiment: Biodistribution in rat plasma at 0.9 to 1.9 Ci/umol, penile iv after 2.83 mins; type: ADME, organism-based; conditions: in vivo, 170 s; procedure, shortened: as §2
Rattus norvegicus [33] = experiment: Biodistribution in rat urine at 0.9 to 1.9 Ci/umol, penile iv after 2.83 mins; type: ADME, organism-based; conditions: in vivo, 170 s; procedure, shortened: as §2
Cerebellum [34] = experiment: Biodistribution in rat cerebellum at 0.9 to 1.9 Ci/umol, penile iv after 30 mins; type: ADME, organism-based; conditions: in vivo, 0.5 h; procedure, shortened: as §2
Cerebrum [35] = experiment: Biodistribution in rat cerebrum at 0.9 to 1.9 Ci/umol, penile iv after 30 mins; type: ADME, organism-based; conditions: in vivo, 0.5 h; procedure, shortened: as §2
Plasma [36] = experiment: Biodistribution in rat plasma at 0.9 to 1.9 Ci/umol, penile iv after 30 mins; type: ADME, organism-based; conditions: in vivo, 0.5 h; procedure, shortened: as §2
Cerebellum [37] = experiment: Biodistribution in rat cerebellum at 22.94 umol/kg bolus injection after 10 mins; type: ADME, organism-based; conditions: in vivo
Procedure, shortened: (§3)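 Carrier-added [11C] tracer (carrier 22.94 µmol/kg) injected as bolus into one rat, tissues and plasma taken at 10 min. Samples extracted into acetonitrile and analysed by radio-HPLC. Results given as % SUV, partitioned into parent and radiometabolites A-C.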

Cerebrum [38] = experiment: Biodistribution in rat cerebrum at 22.94 umol/kg bolus injection after 10 mins; type: ADME, organism-based; conditions: in vivo; procedure, shortened: as §3
Plasma [39] = experiment: Biodistribution in rat plasma at 22.94 umol/kg bolus injection after 10 mins; type: ADME, organism-based; conditions: in vivo; procedure, shortened: as §3
Plasma [40] = experiment: Drug level in monkey plasma at 1.35 Ci/umol after 10 mins; type: ADME, cell-free, Macaca mulatta; conditions: rhesus monkey
Procedure, shortened: (§4)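 Two monkey experiments with no-carrier-added [11C] tracer given iv. Anticoagulated venous blood drawn at 10 and 30 min, plasma analysed by radio-HPLC. Parent fraction reported as percent of plasma radioactivity and as % SUV.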

Plasma [41] = experiment: Drug level in monkey plasma at 1.35 Ci/umol after 30 mins; type: ADME, cell-free, Macaca mulatta; conditions: rhesus monkey, 0.5 h; procedure, shortened: as §4
[42] = Radiochemical stability after 3 hrs at pH 7.5; type: physicochemical; conditions: pH 7.5, 3 h
Procedure, shortened: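 Purity of formulated tracer (saline with ethanol and polysorbate 80, pH ~7.5) followed over 3 h by radio-HPLC on a C18 column, MeOH/H2O/Et3N 70:30:0.1.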

[43] = Biodistribution in rat cerebrum at 0.9 to 1.9 Ci/umol, penile iv after 2.33 mins; conditions: in vivo, 140 s
Rattus norvegicus [44] = experiment: Ratio of brain radioactivity at maximal uptake to that at 60 min in iv dosed rat after 60 mins; conditions: in vivo, 1 h
Mus musculus = experiment: Ratio of brain radioactivity at maximal uptake to that at 60 min in iv dosed mouse after 60 mins; conditions: in vivo, 1 h

Ki [1]: 205 nM
logD [2]: 3.6
Structure (SMILES): COC(=O)CCSc1ccc2nc(-c3ccc(N(C)C)cc3)cn2c1

Activity [3]: < 50%
Activity [4]: < 50%
Activity [5]: < 50%
Activity [6]: < 50%
Activity [7]: < 50%
Activity [8]: < 50%
Activity [9]: < 50%
Activity [10]: < 50%
Activity [11]: < 50%
Activity [12]: < 50%
Activity [13]: < 50%
Activity [14]: < 50%
logD [2]: 4.1
Activity [15]: < 50%
Activity [16]: < 50%
Activity [17]: < 50%
Activity [18]: < 50%
Activity [19]: < 50%
Activity [20]: < 50%
Activity [21]: < 50%
Activity [22]: < 50%
Activity [23]: < 50%
inhibition [24]: < 50%
Structure (SMILES): CSc1ccc2nc(-c3ccc(N(C)C)cc3)cn2c1

Ki [1]: 80 nM
logD [2]: 3.6
Structure (SMILES): CNc1ccc(-c2cn3cc(SC)ccc3n2)cc1

logD [2]: 3.58
Structure (SMILES): CN(C)c1ccc(-c2cn3cc(I)ccc3n2)cc1

remaining at 1 h [25]: 91%
remaining at 1 h [26]: 93.6%
remaining at 0.5 h [27]: 96.2%
remaining at 1.5 h [28]: 94.5%
Drug uptake (Plasma [29]): 9.57%
Drug uptake (Cerebellum [30]): 31.9%
Drug uptake (Cerebrum [31]): 30.2%
Drug uptake (Plasma [32]): 9.15%
Drug uptake (Rattus norvegicus [33]): 25.7%
Drug uptake (Cerebellum [34]): 18.6%
Drug uptake (Cerebrum [35]): 13%
Drug uptake (Plasma [36]): 0.2%
Drug uptake (Cerebellum [37]): 83.1%
Drug uptake (Cerebrum [38]): 80.9%
Drug uptake (Plasma [39]): 55.3%
Activity (Plasma [40]): 12.4%
Activity (Plasma [41]): 3.5%
Stability [42]: Stable
Drug uptake [43]: 41.9%
Ratio (Rattus norvegicus [44]): 18.7
Ratio (Mus musculus): 11.1
Structure (SMILES): CN(C)c1ccc(-c2cn3cc(S[11CH3])ccc3n2)cc1

Ki [1]: 377 nM
logD [2]: 2.6
Structure (SMILES): CSc1ccc2nc(-c3ccc(N)cc3)cn2c1

Ratio (Rattus norvegicus [44]): 6.1
Structure (SMILES): CSc1ccc2nc(-c3ccc(N(C)[11CH3])cc3)cn2c1
